Assay results reported in ChEMBL document CHEMBL1124639, “Synthesis and in vitro pharmacology of arpromidine and related phenyl(pyridylalkyl)guanidines, a potential new class of positive inotropic drugs” (J Med Chem, 1989).
The source made the active and inactive calls. The calls are words filed in the database; no cut-off is given here.

Assays:
[1] = biological target: Histamine H2 receptor (Cavia porcellus) (UniProt P47747); assay: Histamine H2 receptor agonistic activity (as a measure of agonism) at the isolated right atrium of guinea pig, activity relative to histamine.; format: functional, tissue-based; conditions: Cardiac atrium
Histamine H2 receptor (Cavia porcellus), sequence (P47747 whole entry, the tested form may be a part): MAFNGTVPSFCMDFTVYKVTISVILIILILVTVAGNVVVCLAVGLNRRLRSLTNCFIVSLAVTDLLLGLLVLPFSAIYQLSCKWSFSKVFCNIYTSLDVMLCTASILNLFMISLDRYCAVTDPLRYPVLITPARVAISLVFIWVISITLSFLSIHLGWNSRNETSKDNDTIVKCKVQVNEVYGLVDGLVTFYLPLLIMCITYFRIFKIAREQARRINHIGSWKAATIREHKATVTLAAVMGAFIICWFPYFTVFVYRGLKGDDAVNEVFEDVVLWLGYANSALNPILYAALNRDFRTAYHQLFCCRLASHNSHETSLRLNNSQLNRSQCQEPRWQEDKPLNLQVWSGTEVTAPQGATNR
Outline: (§1)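 Spontaneously beating isolated guinea pig right atrium with a positive chronotropic read-out. Cumulative concentration-response curves were run against histamine dihydrochloride as the standard. Incubation after each concentration was usually 25 min, adjusted until equilibrium. H2 selectivity was checked with cimetidine (10 µM and 1 µM) and metoprolol (1 µM). Potency relative to histamine = 1 was calculated from mean pD2 values.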

[2] = biological target: Histamine H2 receptor (Cavia porcellus) (UniProt P47747); assay: Potency relative to histamine calculated from mean pD2 value in guinea pig right atrium.; format: functional, tissue-based; conditions: Cardiac atrium; outline: as §1
[3] = biological target: Histamine H2 receptor (Cavia porcellus) (UniProt P47747); assay: Histamine H2 receptor agonism relative to histamine on isolated guinea pig right atrium; format: functional, tissue-based; conditions: Cardiac atrium; outline: as §1
Cavia porcellus [4] = organism: Cavia porcellus; assay: Increase in heart rate with maximal inotropic response in isolated perfused guinea pig heart; format: functional; set-up: unit not given beside the values
Outline: (§2)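 Langendorff-perfused isolated guinea pig heart. Compounds were given as a bolus injected into the perfusion stream, with impromidine as reference. Net increases in LV dp/dtmax, heart rate and coronary flow were expressed against impromidine = 100% in a control group (n = 6 each). Relative potency was taken from molar ED50 ratios versus impromidine = 100%.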

Cavia porcellus [5] = organism: Cavia porcellus; assay: Chronotropic effect assessed from maximal increase in delta LV (dp/dtmax) in isolated perfused guinea pig heart; format: functional; conditions: in the assay text read “Inotropic effect” for “Chronotropic effect”; outline: as §2
Cavia porcellus [6] = organism: Cavia porcellus; assay: Increase in coronary flow with maximal inotropic response in isolated perfused guinea pig heart; format: functional; set-up: unit not given beside the values; outline: as §2
Cavia porcellus [7] = organism: Cavia porcellus; assay: Relative potency with impromidine (100%) in isolated perfused guinea pig heart; format: functional; outline: as §2
[8] = biological target: Histamine H2 receptor (Cavia porcellus) (UniProt P47747); assay: Intrinsic activity (as a measure of agonism) on electrically stimulated papillary muscle of guinea pig; format: functional, tissue-based; conditions: Muscle tissue
Outline: (§3)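 Isolated right-ventricular papillary muscle from guinea pig, electrically paced at 1 Hz with 1 ms pulses, in Krebs-Henseleit solution gassed with O2/CO2 95:5 at 32.5 °C. Compounds were tested as hydrohalide salts. Cumulative concentration-response curves of contractile force were run against histamine as the standard agonist. […] relative potency were taken from pD2, with histamine maximum = 1.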

[9] = biological target: Histamine H2 receptor (Cavia porcellus) (UniProt P47747); assay: Agonistic activity relative to histamine on electrically stimulated papillary muscle of guinea pig; format: functional, tissue-based; conditions: Muscle tissue; outline: as §3
Histamine H1 receptor [10] = biological target: T1, Histamine H1 receptor (Cavia porcellus, UniProt P31389); assay: Antagonist activity at histamine H1 receptor against histamine in isolated ileum of guinea pig.; format: functional, tissue-based; conditions: read-out: pA2 (converted)
T1 sequence (P31389 whole entry): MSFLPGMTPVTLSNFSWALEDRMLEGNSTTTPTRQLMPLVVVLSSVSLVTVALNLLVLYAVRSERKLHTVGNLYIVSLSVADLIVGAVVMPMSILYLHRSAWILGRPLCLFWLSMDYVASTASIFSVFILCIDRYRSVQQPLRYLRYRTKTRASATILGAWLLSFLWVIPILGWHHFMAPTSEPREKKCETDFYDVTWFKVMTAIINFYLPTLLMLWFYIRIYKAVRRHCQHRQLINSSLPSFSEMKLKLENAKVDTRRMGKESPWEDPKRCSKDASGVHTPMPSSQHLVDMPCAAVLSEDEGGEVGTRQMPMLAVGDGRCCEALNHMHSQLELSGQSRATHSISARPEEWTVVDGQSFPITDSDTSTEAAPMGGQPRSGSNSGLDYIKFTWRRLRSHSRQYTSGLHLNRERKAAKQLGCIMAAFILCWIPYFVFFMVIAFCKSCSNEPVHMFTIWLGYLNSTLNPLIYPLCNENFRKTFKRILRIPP
Outline: (§4)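 Isolated guinea pig ileum contracted by histamine, with histamine dihydrochloride as the standard agonist in cumulative dose-response curves. pA2 was derived. For compounds that depressed the histamine maximum at 10 µM, -log KB was taken at 3 µM antagonist from log(DR-1) = log[ant.] - log KB.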

[11] = biological target: Histamine H2 receptor (Cavia porcellus) (UniProt P47747); assay: H2 receptor agonistic activity in isolated right atrium of guinea pig compared to histamine; format: functional, tissue-based; conditions: Cardiac atrium; outline: as §1
[12] = biological target: Histamine H2 receptor (Cavia porcellus) (UniProt P47747); assay: Potency at H2 receptor compared to histamine from mean pD2 value in right atrium of guinea pig; format: functional, tissue-based; conditions: Cardiac atrium; outline: as §1
[13] = biological target: Histamine H2 receptor (Cavia porcellus) (UniProt P47747); assay: H2 receptor agonist activity relative to histamine on isolated right atrium of guinea pig; format: functional, tissue-based; conditions: Cardiac atrium; outline: as §1
[14] = biological target: Histamine H2 receptor (Cavia porcellus) (UniProt P47747); assay: Intrinsic activity at H2 receptor in electrically stimulated guinea pig papillary muscle; format: functional, tissue-based; outline: as §3
[15] = biological target: Histamine H2 receptor (Cavia porcellus) (UniProt P47747); assay: Agonist activity at H2 receptor relative to histamine on electrically stimulated papillary muscle of guinea pig; format: functional, tissue-based; outline: as §3
Histamine H1 receptor [16] = biological target: T1, Histamine H1 receptor; assay: Antagonist activity at histamine H1 receptor against histamine in isolated ileum of guinea pig; format: functional, tissue-based; conditions: read-out: pA2 (converted); outline: as §4
[17] = biological target: Histamine H2 receptor (Cavia porcellus) (UniProt P47747); assay: Compound was tested for histamine H2 receptor agonistic activity of compound relative to histamine on isolated right atrium of guinea pig;NA means inactive as agonist at </=10 uM.; format: functional, tissue-based; conditions: Cardiac atrium; outline: as §1

Row | SMILES | Intrinsic activity [1] | Relative potency [2] | pD2 [3] | Intrinsic activity [8] | pD2 [9] | Kb (Histamine H1 receptor [10]) [nM] | further results
1 | N=C(NCCCc1c[nH]cn1)NCCCC(c1ccccc1)c1ccccn1 (stereo not drawn) | 1 | 4.1 | 6.61 | – | – | – | –
2 | N=C(NCCCc1c[nH]cn1)NCCC(c1ccc(Cl)cc1)c1ccccn1 (stereo not drawn) | 1 | 69.2 | 7.84 | 0.8 | 7.39 | 77.6 | Delta heart rate (Cavia porcellus [4]): 62; Delta LV (Cavia porcellus [5]): 91; Delta coronary flow (Cavia porcellus [6]): 103; Relative potency (Cavia porcellus [7]): 90
3 | N=C(NCCCc1c[nH]cn1)NCCC(c1cccc(C(F)(F)F)c1)c1ccccn1 (stereo not drawn) | 1 | 26.9 | 7.43 | 0.7 | 7.44 | 525 | –
4 | N=C(NC/C=C(\c1ccc(F)cc1)c1ccccn1)NCCCc1c[nH]cn1 | 1 | 29.5 | 7.47 | – | – | 347 | –
5 | N=C(NCCCc1c[nH]cn1)NCCC(c1ccccn1)c1ccccc1Cl (stereo not drawn) | – | – | – | – | – | 513 | Intrinsic activity [11]: 0.9; Relative potency [12]: 22.4; pD2 [13]: 7.35
6 | N=C(NCCCc1c[nH]cn1)NCCC(c1ccc(F)cc1)c1ccccn1 (stereo not drawn) [ARPROMIDINE] | 1 | 102 | 8.01 | 0.8 | 7.94 | – | Delta heart rate (Cavia porcellus [4]): 57; Delta LV (Cavia porcellus [5]): 97; Delta coronary flow (Cavia porcellus [6]): 143; Relative potency (Cavia porcellus [7]): 146
7 | N=C(NCCCc1c[nH]cn1)NCCC(c1cc(Cl)cc(Cl)c1)c1ccccn1 (stereo not drawn) | 1 | 23.4 | 7.37 | – | – | 43.7 | –
8 | N=C(NCCCc1c[nH]cn1)NCCC(c1ccc(C(F)(F)F)cc1)c1ccccn1 (stereo not drawn) | 0.9 | 57.5 | 7.76 | 0.9 | 7.23 | 282 | –
9 | N=C(NCCCc1c[nH]cn1)NCCC(c1ccccc1)c1ccc(Cl)c(Cl)c1 (stereo not drawn) | 1 | 28.8 | 7.46 | 0.6 | 6.03 | 195 | –
10 | N=C(NCCCc1c[nH]cn1)NCCC(c1ccc(Br)cc1)c1ccccn1 (stereo not drawn) | 1 | 30.2 | 7.48 | 0.4 | 6.97 | 120 | Delta heart rate (Cavia porcellus [4]): 101; Delta LV (Cavia porcellus [5]): 93; Delta coronary flow (Cavia porcellus [6]): 155; Relative potency (Cavia porcellus [7]): 61
11 | N=C(NCCCc1c[nH]cn1)NCCC(c1ccc(F)cc1)c1cccnc1 (stereo not drawn) | 1 | 123 | 8.09 | 0.8 | 7.91 | – | –
12 | CN(CCC(c1ccc(F)cc1)c1ccccn1)C(=N)NCCCc1c[nH]cn1 (stereo not drawn) | 0.8 | 0.25 | 5.4 | – | – | 1100 | –
13 | N/C(=N\CCC(c1cccc([N+](=O)[O-])c1)c1ccccn1)NCCCc1c[nH]cn1 (stereo not drawn) | 0.9 | 8.1 | 6.91 | – | – | 1700 | –
14 | NC(=NCCC(c1ccc(F)cc1)c1ccccn1)NCCCc1cnc[nH]1 (stereo not drawn) [ARPROMIDINE] | – | – | – | – | – | 22.4 | –
15 | N=C(NCCCc1c[nH]cn1)NCCC(c1ccccn1)c1ccccc1F (stereo not drawn) | 1 | 28.8 | 7.46 | – | – | 437 | –
16 | N=C(NCCCc1c[nH]cn1)NCCC(c1ccc(F)c(F)c1)c1ccccn1 (stereo not drawn) | – | – | – | – | – | – | Delta heart rate (Cavia porcellus [4]): 85; Delta LV (Cavia porcellus [5]): 123; Delta coronary flow (Cavia porcellus [6]): 108; Relative potency (Cavia porcellus [7]): 240; Intrinsic activity [11]: 1; Intrinsic activity [14]: 0.8; Relative potency [12]: 132; pD2 [15]: 7.9; pD2 [13]: 8.12
17 | N=C(NCCCc1c[nH]cn1)NCCC(c1ccc(Cl)c(Cl)c1)c1ccccn1 (stereo not drawn) | 1 | 155 | 8.19 | 0.8 | 7.54 | 79.4 | Delta heart rate (Cavia porcellus [4]): 62; Delta LV (Cavia porcellus [5]): 121; Delta coronary flow (Cavia porcellus [6]): 128; Relative potency (Cavia porcellus [7]): 221
18 | N=C(NCCCc1c[nH]cn1)NCCC(c1ccccn1)c1ccc(Cl)cc1Cl (stereo not drawn) | 0.9 | 52.5 | 7.72 | – | – | 288 | –
19 | N=C(NCCCc1c[nH]cn1)NCCC(c1ccccc1)c1ccc(Cl)cc1 (stereo not drawn) | – | – | – | – | – | 97.7 | Intrinsic activity [11]: 1; Intrinsic activity [14]: 0.8; Relative potency [12]: 13.2; pD2 [15]: 5.83; pD2 [13]: 7.12

Row | SMILES | Intrinsic activity [1] | Relative potency [2] | pD2 [3] | Intrinsic activity [8] | pD2 [9] | Kb (Histamine H1 receptor [10]) [nM] | further results
20 | N/C(=N\CCC(c1ccc(O)cc1)c1ccccn1)NCCCc1c[nH]cn1 (stereo not drawn) | 1 | 4.3 | 6.63 | – | – | – | Kb (Histamine H1 receptor [16]): 661 nM
21 | Cc1[nH]cnc1CSCCNC(=N)NCCCc1c[nH]cn1 [IMPROMIDINE] | – | – | – | – | – | – | Delta heart rate (Cavia porcellus [4]): 100; Delta LV (Cavia porcellus [5]): 100; Delta coronary flow (Cavia porcellus [6]): 100; Relative potency (Cavia porcellus [7]): 100
22 | N=C(NCCCc1c[nH]cn1)NCCC(c1ccncc1)c1ccc(F)cc1 (stereo not drawn) | – | – | – | – | – | 37.2 | Intrinsic activity [11]: 1; Intrinsic activity [14]: 0.9; Relative potency [12]: 42.7; pD2 [15]: 7.28; pD2 [13]: 7.63
23 | N=C(NCCCc1c[nH]cn1)NCCC(c1cccc(F)c1)c1ccccn1 (stereo not drawn) | 1 | 75.9 | 7.88 | 0.5 | 7.79 | 158 | –
24 | N=C(NCCCc1c[nH]cn1)NCC(c1ccccc1)c1ccccn1 (stereo not drawn) | 1 | 2.2 | 6.35 | – | – | 3310 | –
25 | N/C(=N\CCC(c1cccc(N)c1)c1ccccn1)NCCCc1c[nH]cn1 (stereo not drawn) | 0.9 | 24 | 7.38 | – | – | 851 | –
26 | COc1ccc(C(CC/N=C(\N)NCCCc2c[nH]cn2)c2ccccn2)cc1 (stereo not drawn) | 1 | 27.5 | 7.44 | 0.5 | 7 | 269 | –
27 | N/C(=N\CCC(O)(c1ccc(F)cc1)c1ccccn1)NCCCc1c[nH]cn1 (stereo not drawn) | 0.9 | 26.3 | 7.42 | – | – | 115 | –
28 | N=C(NCCCc1c[nH]cn1)NCCC(c1ccccn1)c1ccccn1 | 1 | 7.9 | 6.9 | – | – | 389 | –
29 | N=C(NCCCc1c[nH]cn1)NCCC(c1ccccc1)c1ccc(F)cc1 (stereo not drawn) | 1 | 53.7 | 7.73 | 0.7 | 7.45 | 34.7 | –
30 | N=C(NCCCc1c[nH]cn1)NCCC(Cc1ccccc1)c1ccc(F)cc1 (stereo not drawn) | 0.8 | 1.5 | 6.17 | – | – | 141 | –
31 | N=C(N)NCCC(c1ccc(F)cc1)c1ccccn1 (stereo not drawn) | – | – | – | – | – | 229 | Intrinsic activity [17]: inactive
32 | N=C(NCCCc1c[nH]cn1)NCCSC(c1ccccc1)c1ccccn1 (stereo not drawn) | 1 | 4 | 6.6 | – | – | – | –
33 | Cc1ccc(C(CC/N=C(\N)NCCCc2c[nH]cn2)c2ccccn2)cc1 (stereo not drawn) | 1 | 51.3 | 7.71 | 1 | 7.15 | 148 | Delta heart rate (Cavia porcellus [4]): 77; Delta LV (Cavia porcellus [5]): 96; Delta coronary flow (Cavia porcellus [6]): 59; Relative potency (Cavia porcellus [7]): 138
34 | N=C(NCCCc1c[nH]cn1)NCCC(c1ccccn1)c1cccs1 (stereo not drawn) | 1 | 14.5 | 7.16 | – | – | 45.7 | –
35 | N=C(NCCCc1c[nH]cn1)NCCC(c1cccc(Cl)c1)c1ccccn1 (stereo not drawn) | 1 | 87.1 | 7.94 | 0.6 | 7.71 | – | Delta heart rate (Cavia porcellus [4]): 96; Delta LV (Cavia porcellus [5]): 103; Delta coronary flow (Cavia porcellus [6]): 79; Relative potency (Cavia porcellus [7]): 199
36 | N=C(NCCCc1c[nH]cn1)NCCCC(c1ccc(F)cc1)c1ccccn1 (stereo not drawn) | 0.9 | 7.4 | 6.87 | – | – | 46.8 | –
37 | N=C(NCCCc1c[nH]cn1)NCCC(c1cc(F)cc(F)c1)c1ccccn1 (stereo not drawn) | 1 | 112 | 8.05 | 0.8 | 7.91 | 275 | Delta heart rate (Cavia porcellus [4]): 79; Delta LV (Cavia porcellus [5]): 129; Delta coronary flow (Cavia porcellus [6]): 182; Relative potency (Cavia porcellus [7]): 244
